Results as given in ChEMBL document CHEMBL4330096, “Discovery of potent and selective 5-azaindazole inhibitors of leucine-rich repeat kinase 2 (LRRK2) - Part 1” (Bioorg Med Chem Lett, 2019).

How the values were obtained:
[1] = Lipophilicity, log D of the compound at pH 7.4; type: physicochemical; details: buffer
[2] = target: T1, Serine/threonine-protein kinase Sgk1 (Homo sapiens) (UniProt O00141); assay: Inhibition of SGK1 (unknown origin) at 1 uM relative to control
T1 sequence (whole entry): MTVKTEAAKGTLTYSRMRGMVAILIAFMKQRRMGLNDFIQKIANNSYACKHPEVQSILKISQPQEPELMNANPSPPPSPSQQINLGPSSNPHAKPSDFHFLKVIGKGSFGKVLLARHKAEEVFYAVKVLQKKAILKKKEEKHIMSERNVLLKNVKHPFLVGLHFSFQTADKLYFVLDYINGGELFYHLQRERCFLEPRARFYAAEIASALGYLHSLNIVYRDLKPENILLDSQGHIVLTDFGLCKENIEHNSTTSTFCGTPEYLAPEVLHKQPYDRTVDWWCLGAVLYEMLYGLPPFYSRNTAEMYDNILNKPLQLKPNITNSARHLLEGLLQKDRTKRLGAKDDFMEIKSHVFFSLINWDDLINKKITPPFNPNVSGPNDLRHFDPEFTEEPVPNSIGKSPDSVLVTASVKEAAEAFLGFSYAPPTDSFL
In short: (§1)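 Single-concentration screen across a panel of 59 protein kinases, with each compound tested at one fixed concentration. The read-out is residual kinase activity relative to control. Panel results are also condensed into a rescaled geometric mean (RGM) selectivity score.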

[3] = target: Maternal embryonic leucine zipper kinase (Homo sapiens) (UniProt Q14680); assay: Inhibition of MELK (unknown origin) at 1 uM relative to control
In short: (§2)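 Single-concentration screen of each compound against a 59-protein-kinase panel, run at 10 µM or 1 µM. Activity relative to control is shown as a heat map across the panel.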

[4] = target: Phosphorylase kinase (Homo sapiens) (UniProt P15735+P46020+P46019+Q93100+Q16816); assay: Inhibition of PHK (unknown origin) at 1 uM relative to control; type: protein-complex assay; in short: as §2
[5] = target: Casein kinase 2 (Homo sapiens) (UniProt P67870+P68400+P19784+Q8NEV1); assay: Inhibition of CK2 (unknown origin) at 1 uM relative to control; type: protein assay
In short: (§3)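 Single-point screen of each compound against a panel of 59 protein kinases, at 1 or 10 μM. The panel data are also summarised as a rescaled geometric mean selectivity score.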

[6] = target: Rho-associated protein kinase 2 (Homo sapiens) (UniProt O75116); assay: Inhibition of ROCK2 (unknown origin) at 1 uM relative to control; in short: as §2
[7] = target: RAC-beta serine/threonine-protein kinase (Homo sapiens) (UniProt P31751); assay: Inhibition of PKBb (unknown origin) at 1 uM relative to control; in short: as §2
[8] = target: Mitogen-activated protein kinase 1 (Homo sapiens) (UniProt P28482); assay: Inhibition of ERK2 (unknown origin) at 1 uM relative to control; in short: as §3
[9] = target: Fibroblast growth factor receptor 1 (Homo sapiens) (UniProt P11362); assay: Inhibition of FGFR1 (unknown origin) at 1 uM relative to control; in short: as §3
[10] = target: Tyrosine-protein kinase SYK (Homo sapiens) (UniProt P43405); assay: Inhibition of SYK (unknown origin) at 1 uM relative to control; in short: as §1
[11] = target: Glycogen synthase kinase-3 beta (Homo sapiens) (UniProt P49841); assay: Inhibition of GSK3b (unknown origin) at 1 uM relative to control; in short: as §3
[12] = Ratio of drug level in mouse brain to plasma; details: read-out: BPR
In short: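 Mice; ratio based on total (not unbound) compound concentrations in brain versus plasma.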

Chain of Mitogen-activated protein kinase 1 (Homo sapiens) (P28482 whole entry): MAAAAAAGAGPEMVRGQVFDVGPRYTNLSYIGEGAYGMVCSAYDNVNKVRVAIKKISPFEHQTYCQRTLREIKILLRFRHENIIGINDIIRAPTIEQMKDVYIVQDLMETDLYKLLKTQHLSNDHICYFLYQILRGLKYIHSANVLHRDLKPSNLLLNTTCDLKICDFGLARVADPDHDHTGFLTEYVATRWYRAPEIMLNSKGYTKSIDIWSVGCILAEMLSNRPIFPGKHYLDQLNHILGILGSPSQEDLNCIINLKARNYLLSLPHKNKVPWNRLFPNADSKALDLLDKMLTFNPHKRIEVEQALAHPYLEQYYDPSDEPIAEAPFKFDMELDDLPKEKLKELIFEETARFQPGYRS
Chain of Rho-associated protein kinase 2 (Homo sapiens) (O75116 whole entry, looked up): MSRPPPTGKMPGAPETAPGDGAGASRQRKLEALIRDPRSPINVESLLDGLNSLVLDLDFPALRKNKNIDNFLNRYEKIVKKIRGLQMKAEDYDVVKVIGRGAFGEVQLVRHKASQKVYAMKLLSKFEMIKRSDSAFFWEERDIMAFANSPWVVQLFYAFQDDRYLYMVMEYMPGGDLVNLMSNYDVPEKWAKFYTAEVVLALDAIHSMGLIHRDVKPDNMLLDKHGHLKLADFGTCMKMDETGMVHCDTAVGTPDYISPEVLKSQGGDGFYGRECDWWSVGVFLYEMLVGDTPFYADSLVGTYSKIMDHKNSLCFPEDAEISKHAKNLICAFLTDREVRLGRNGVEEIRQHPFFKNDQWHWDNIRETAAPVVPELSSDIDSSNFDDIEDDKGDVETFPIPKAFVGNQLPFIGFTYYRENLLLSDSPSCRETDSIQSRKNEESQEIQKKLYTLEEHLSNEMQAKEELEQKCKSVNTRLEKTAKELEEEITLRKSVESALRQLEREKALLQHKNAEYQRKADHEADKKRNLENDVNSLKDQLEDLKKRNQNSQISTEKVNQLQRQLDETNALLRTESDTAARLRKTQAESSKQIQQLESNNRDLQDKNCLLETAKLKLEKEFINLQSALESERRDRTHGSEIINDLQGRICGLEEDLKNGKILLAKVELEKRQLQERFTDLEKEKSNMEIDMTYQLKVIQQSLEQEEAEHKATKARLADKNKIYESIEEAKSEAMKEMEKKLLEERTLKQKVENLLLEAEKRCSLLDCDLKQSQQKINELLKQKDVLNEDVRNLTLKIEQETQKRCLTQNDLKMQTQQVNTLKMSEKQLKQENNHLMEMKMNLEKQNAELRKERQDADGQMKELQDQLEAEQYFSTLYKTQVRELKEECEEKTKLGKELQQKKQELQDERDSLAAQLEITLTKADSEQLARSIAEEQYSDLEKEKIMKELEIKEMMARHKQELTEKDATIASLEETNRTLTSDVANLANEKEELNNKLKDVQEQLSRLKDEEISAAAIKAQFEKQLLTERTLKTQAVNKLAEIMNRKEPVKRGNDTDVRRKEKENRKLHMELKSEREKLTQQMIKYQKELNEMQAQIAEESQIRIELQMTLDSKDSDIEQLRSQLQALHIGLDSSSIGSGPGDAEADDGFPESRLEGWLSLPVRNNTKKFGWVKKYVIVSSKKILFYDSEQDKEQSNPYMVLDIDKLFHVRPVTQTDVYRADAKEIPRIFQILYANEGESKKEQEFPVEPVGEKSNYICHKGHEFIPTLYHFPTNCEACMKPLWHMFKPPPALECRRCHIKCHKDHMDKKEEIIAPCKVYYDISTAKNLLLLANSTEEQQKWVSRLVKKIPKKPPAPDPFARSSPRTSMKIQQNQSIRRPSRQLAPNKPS
Chain of Fibroblast growth factor receptor 1 (Homo sapiens) (P11362 22-822 limits assumed): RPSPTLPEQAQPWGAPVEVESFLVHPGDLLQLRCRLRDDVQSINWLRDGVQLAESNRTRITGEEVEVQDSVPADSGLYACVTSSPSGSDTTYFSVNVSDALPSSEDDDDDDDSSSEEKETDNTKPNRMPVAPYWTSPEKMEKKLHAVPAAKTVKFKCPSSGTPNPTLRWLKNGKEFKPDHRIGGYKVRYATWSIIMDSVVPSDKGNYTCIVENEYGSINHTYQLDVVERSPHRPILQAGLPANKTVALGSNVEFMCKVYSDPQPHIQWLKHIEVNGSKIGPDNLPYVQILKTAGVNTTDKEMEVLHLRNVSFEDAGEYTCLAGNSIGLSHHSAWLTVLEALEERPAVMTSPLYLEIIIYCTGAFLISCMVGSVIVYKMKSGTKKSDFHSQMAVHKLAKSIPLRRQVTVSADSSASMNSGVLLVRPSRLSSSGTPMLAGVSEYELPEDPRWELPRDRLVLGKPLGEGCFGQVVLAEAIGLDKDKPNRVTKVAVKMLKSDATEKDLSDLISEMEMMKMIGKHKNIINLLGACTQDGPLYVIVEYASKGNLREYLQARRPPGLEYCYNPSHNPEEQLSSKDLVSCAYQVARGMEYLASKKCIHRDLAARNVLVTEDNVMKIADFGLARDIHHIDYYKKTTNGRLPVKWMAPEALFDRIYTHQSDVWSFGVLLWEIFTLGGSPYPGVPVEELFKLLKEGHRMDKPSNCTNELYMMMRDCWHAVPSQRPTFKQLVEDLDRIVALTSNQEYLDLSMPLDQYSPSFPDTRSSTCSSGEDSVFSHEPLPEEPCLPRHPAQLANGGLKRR
Chain of RAC-beta serine/threonine-protein kinase (Homo sapiens) (P31751 whole entry): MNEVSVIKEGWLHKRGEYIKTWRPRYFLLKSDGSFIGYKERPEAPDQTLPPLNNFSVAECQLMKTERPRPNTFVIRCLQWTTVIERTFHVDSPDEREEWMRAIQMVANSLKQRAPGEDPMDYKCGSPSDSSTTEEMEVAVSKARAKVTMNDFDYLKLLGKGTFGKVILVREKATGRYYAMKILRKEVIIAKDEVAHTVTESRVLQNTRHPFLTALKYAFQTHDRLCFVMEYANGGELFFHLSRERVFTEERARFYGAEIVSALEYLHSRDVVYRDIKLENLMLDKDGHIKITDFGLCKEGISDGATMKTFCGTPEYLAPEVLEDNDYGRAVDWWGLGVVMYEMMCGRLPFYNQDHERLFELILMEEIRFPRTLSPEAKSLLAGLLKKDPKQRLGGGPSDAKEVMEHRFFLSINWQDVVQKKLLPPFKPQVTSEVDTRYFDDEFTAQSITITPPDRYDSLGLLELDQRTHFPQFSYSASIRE
Chain of Glycogen synthase kinase-3 beta (Homo sapiens) (P49841 whole entry, looked up): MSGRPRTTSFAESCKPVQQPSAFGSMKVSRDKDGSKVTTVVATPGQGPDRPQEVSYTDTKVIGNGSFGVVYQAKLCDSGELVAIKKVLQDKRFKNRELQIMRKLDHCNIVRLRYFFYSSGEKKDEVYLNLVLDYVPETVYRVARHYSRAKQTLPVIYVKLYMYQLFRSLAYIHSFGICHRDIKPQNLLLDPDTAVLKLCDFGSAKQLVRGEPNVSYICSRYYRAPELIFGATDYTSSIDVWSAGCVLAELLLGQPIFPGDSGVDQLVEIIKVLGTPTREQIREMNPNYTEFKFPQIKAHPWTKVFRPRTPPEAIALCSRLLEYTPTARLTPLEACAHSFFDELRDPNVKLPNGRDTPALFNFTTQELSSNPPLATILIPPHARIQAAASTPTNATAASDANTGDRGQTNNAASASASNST
Chain of Maternal embryonic leucine zipper kinase (Homo sapiens) (Q14680 whole entry, looked up): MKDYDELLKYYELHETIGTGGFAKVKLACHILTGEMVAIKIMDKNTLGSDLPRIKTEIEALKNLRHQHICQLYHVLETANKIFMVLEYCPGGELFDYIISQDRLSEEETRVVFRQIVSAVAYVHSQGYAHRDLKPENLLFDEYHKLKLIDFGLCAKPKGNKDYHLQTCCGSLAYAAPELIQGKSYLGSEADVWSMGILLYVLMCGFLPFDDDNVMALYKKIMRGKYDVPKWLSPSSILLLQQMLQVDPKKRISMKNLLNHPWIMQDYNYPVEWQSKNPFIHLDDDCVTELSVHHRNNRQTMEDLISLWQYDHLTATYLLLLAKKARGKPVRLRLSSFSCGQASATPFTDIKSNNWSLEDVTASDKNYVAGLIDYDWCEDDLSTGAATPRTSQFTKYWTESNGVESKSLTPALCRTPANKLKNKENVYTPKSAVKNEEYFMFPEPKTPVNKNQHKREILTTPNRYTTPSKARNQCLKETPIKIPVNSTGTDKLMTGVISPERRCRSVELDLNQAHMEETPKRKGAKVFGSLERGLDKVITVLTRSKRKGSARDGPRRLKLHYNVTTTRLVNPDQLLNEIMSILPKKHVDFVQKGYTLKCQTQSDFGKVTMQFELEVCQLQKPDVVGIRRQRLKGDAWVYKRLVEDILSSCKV

| SMILES | logD [1] | inhibition [2] [%] | inhibition [3] [%] | inhibition [4] [%] | inhibition [5] [%] | inhibition [6] [%] | inhibition [7] [%] | inhibition [8] [%] | inhibition [9] [%] | inhibition [10] [%] | inhibition [11] [%] | Kp [12] |
| --- | --- | --- | --- | --- | --- | --- | --- | --- | --- | --- | --- | --- |
| Cc1n[nH]c2ccnc(OC3CCCCC3)c12 | > 4 | – | – | – | – | – | – | – | – | – | – | – |
| c1cc(-c2n[nH]c3ccnc(OC4CCOCC4)c23)cc(N2CCOCC2)n1 | – | 0 | 79 | 15 | 3 | 0 | 0 | 51 | 4 | 0 | 36 | – |
| Cc1n[nH]c2ccnc(NC3CCCCC3)c12 | – | – | – | – | – | – | – | – | – | – | – | 4 |
| CC(C)n1cc(-c2n[nH]c3ccnc(OC4CCOCC4)c23)cn1 | – | 12 | 84 | 41 | 20 | 28 | 27 | 49 | 56 | 0 | 90 | – |
